Each structure is given as a SMILES string. pIC50: −log10 of the molar value. Positions of bridges follow the written chain, without caps; N, C: chain ends. Residues, ends and D or L forms follow the SMILES beside them. Some results are limits rather than exact numbers.

Type in all cases: cell-based
Experiment [1] addresses Sodium channel protein type 9 subunit alpha (Homo sapiens, UniProt Q15858). Kind of experiment: Inhibition of human Nav1.7 expressed in HEK293 cells by whole cell patch clamp electrophysiology method. On the technique in general: Patch clamp records ionic current or voltage across a cell membrane.
Experiment [2] concerns the target T1, Sodium channel protein type 5 subunit alpha (Homo sapiens, UniProt Q14524). Kind of experiment: Inhibition of human Nav1.5 expressed in HEK293 cells assessed as inward peak current by ion-works quattro patch clamp electrophysiology method. In outline:
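Stable HEK293 line expressing human NaV1.5, recorded by population patch clamp on the IonWorks Quattro.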

The target of experiment [3] is T1, Sodium channel protein type 5 subunit alpha. Kind of experiment: Inhibition of human Nav1.5 expressed in HEK293 cells by whole cell patch clamp electrophysiology method. Put shortly:
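Stable HEK293 line expressing human NaV1.5, recorded on the PatchXpress 7000A. Percent inhibition versus concentration was pooled from at least 10 cells, with two to three points per concentration. The pooled set was fitted with a four-parameter Hill equation to give a single IC50 curve.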

T1 sequence (Q14524 whole entry): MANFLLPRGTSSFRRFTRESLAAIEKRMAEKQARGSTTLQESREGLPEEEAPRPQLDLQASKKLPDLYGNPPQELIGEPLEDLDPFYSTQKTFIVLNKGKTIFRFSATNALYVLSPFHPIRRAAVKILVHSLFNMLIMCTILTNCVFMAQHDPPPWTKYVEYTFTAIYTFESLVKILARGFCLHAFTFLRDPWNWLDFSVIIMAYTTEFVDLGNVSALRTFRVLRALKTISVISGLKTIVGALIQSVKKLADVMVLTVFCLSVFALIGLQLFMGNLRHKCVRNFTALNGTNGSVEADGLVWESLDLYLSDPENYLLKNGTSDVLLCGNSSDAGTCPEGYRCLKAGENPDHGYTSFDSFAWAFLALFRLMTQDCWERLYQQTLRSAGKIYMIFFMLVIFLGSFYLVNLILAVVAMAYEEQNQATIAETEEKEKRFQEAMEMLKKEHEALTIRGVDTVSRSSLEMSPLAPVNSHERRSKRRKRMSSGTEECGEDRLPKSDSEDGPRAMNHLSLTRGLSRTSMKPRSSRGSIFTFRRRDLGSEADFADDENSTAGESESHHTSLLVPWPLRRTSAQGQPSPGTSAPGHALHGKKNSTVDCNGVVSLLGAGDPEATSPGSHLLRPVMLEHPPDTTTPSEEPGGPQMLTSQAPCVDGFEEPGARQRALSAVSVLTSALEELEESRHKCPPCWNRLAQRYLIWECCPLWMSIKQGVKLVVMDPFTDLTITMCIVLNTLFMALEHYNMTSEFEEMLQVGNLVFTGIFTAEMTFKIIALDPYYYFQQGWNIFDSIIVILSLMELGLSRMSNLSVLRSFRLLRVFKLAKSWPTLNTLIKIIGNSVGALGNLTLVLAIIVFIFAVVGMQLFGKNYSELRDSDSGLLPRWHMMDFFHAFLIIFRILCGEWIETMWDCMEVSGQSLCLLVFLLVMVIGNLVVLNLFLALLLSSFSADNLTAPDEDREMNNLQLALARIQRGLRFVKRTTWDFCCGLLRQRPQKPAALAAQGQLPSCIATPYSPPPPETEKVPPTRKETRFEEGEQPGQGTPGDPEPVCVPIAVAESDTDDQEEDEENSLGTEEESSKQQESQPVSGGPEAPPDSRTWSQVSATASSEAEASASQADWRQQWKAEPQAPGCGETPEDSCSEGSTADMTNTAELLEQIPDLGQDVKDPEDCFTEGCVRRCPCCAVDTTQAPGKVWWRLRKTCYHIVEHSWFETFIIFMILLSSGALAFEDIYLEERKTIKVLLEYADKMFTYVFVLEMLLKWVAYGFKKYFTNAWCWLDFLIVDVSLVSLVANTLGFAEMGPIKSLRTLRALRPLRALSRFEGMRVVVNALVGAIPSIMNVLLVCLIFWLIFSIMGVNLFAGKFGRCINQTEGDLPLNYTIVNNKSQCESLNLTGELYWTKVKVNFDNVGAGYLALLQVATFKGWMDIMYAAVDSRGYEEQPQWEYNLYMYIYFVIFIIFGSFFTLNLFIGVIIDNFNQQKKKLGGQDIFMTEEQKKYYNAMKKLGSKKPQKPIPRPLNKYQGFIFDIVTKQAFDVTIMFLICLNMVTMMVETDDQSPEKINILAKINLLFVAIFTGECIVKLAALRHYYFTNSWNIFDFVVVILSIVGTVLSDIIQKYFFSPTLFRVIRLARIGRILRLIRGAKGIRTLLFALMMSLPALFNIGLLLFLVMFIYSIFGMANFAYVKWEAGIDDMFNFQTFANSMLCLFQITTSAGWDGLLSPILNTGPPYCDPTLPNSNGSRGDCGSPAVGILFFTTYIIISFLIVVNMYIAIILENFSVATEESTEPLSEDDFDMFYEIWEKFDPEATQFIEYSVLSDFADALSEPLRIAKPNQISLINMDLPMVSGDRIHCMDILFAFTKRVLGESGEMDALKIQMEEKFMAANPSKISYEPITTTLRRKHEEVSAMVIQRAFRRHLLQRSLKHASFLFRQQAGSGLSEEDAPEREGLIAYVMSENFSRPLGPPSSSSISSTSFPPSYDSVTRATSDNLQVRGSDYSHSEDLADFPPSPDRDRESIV
Sodium channel protein type 9 subunit alpha, sequence (Q15858 whole entry): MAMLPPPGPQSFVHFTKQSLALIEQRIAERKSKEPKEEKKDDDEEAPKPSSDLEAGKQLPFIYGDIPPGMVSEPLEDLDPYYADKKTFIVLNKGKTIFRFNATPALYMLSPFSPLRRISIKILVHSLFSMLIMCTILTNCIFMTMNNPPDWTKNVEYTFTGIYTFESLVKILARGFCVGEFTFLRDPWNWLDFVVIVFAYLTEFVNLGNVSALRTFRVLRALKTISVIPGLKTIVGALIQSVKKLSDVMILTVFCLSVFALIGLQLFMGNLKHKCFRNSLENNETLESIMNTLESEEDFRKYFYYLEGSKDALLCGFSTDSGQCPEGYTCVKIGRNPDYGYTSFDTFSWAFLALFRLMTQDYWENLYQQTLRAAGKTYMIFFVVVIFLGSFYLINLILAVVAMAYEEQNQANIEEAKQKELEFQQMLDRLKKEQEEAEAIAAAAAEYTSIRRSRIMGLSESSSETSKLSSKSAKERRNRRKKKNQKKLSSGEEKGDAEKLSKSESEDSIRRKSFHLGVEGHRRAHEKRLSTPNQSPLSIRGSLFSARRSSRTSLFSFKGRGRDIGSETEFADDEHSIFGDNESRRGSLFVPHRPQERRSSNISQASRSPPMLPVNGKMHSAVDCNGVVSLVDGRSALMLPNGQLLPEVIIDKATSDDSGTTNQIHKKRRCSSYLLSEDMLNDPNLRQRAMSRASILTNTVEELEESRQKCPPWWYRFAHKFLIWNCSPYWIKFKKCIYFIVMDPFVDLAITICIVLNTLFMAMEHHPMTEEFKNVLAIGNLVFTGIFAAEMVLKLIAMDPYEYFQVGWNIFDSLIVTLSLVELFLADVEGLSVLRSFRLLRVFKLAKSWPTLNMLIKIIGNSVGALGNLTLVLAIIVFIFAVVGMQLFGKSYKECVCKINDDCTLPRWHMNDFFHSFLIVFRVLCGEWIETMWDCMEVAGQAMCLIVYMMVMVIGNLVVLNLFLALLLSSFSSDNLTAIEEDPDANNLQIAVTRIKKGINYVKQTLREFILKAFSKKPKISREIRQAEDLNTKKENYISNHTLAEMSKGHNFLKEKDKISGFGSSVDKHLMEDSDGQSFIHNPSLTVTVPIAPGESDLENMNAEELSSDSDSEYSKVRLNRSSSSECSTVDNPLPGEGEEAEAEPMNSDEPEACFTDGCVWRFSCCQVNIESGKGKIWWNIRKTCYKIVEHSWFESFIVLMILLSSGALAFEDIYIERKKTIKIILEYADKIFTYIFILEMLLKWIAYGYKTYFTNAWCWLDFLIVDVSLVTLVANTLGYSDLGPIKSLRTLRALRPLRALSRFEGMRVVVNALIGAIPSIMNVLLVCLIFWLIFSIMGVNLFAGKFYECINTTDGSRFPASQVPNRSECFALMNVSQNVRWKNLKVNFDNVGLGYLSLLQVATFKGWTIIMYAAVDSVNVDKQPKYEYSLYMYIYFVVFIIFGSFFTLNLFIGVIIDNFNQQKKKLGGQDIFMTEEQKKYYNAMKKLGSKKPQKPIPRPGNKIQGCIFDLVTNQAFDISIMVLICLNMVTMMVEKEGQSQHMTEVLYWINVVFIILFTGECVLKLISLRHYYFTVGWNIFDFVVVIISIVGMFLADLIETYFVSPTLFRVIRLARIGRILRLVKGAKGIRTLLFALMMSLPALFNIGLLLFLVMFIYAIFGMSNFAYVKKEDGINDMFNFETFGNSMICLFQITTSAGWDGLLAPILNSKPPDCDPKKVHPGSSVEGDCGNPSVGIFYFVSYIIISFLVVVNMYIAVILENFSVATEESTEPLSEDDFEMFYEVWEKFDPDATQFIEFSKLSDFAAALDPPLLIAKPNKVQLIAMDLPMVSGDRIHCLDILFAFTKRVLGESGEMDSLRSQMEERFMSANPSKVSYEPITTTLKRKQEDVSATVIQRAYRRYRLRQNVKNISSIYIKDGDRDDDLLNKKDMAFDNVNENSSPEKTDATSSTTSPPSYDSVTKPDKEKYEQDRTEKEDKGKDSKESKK

A word on the pIC50: it is the negative decadic logarithm of the IC50, by convention in mol/L. Consider `CC[C@H](C)[C@@H]1NC(=O)[C@@H]2CSSC[C@@H]3NC(=O)[C@H](C(C)C)NC(=O)[C@H](CC(C)C)NC(=O)[C@H](CC(N)=O)NC(=O)[C@@H]4CCCN4C(=O)[C@H](CCC(=O)O)NC(=O)[C@H](CSSC[C@H](NC(=O)[C@@H](N)CC(=O)O)C(=O)N[C@@H](CC(C)C)C(=O)NCC(=O)N[C@@H](Cc4ccccc4)C(=O)N[C@@H](CCSC)C(=O)N[C@@H](CCCNC(=N)N)C(=O)N[C@@H](CCCCN)C(=O)N2)NC(=O)[C@H](CSSC[C@@H](C(=O)N[C@@H](CCCCN)C(=O)N[C@@H](Cc2ccc(O)cc2)C(=O)N[C@H](C(=O)N[C@@H](Cc2ccccc2)C(N)=O)C(C)C)NC(=O)[C@H](Cc2c[nH]c4ccccc24)NC(=O)[C@H](CCCCN)NC(=O)[C@H](Cc2cnc[nH]2)NC(=O)[C@H]([C@@H](C)O)NC(=O)[C@H](CCCNC(=N)N)NC(=O)[C@H](CO)NC3=O)NC(=O)[C@H](CCCCN)NC(=O)[C@H](CC(=O)O)NC(=O)[C@H](CC(N)=O)NC(=O)[C@H](CC(=O)O)NC(=O)[C@@H]2CCCN2C1=O` (H-DCLGFMRKCIPDNDKCCEPNLVCSRTHKWCKYVF-NH2; disulfide 2-17, 9-23, 16-30), for which the pIC50 in experiment [1] is 7.77; in experiment [2], under 5.30; in experiment [3] it was under 5.00.

Regarding `CC[C@H](C)[C@@H]1NC(=O)[C@@H]2CSSC[C@@H]3NC(=O)[C@H](C(C)C)NC(=O)[C@H](CC(C)C)NC(=O)[C@H](CC(N)=O)NC(=O)[C@@H]4CCCN4C(=O)[C@H](CCCNC(=N)N)NC(=O)[C@H](CSSC[C@H](NC(=O)[C@@H](N)CC(=O)O)C(=O)N[C@@H](CC(C)C)C(=O)N[C@@H](C)C(=O)N[C@@H](Cc4ccccc4)C(=O)N[C@@H](CCSC)C(=O)N[C@@H](CCCNC(=N)N)C(=O)N[C@@H](CCCCN)C(=O)N2)NC(=O)[C@H](CSSC[C@@H](C(=O)N[C@@H](CCCCN)C(=O)N[C@@H](Cc2ccc(O)cc2)C(=O)N[C@H](C(=O)N[C@@H](Cc2ccccc2)C(N)=O)C(C)C)NC(=O)[C@H](Cc2c[nH]c4ccccc24)NC(=O)[C@H](CCCCN)NC(=O)[C@H](Cc2cnc[nH]2)NC(=O)[C@H]([C@@H](C)O)NC(=O)[C@H](CCCNC(=N)N)NC(=O)[C@H](CO)NC3=O)NC(=O)[C@H](CCCCN)NC(=O)[C@H](CC(=O)O)NC(=O)[C@H](CC(N)=O)NC(=O)[C@H](CC(=O)O)NC(=O)[C@@H]2CCCN2C1=O` (H-DCLAFMRKCIPDNDKCCRPNLVCSRTHKWCKYVF-NH2; disulfide 2-17, 9-23, 16-30), the pIC50 was 7.57 in experiment [1] and under 5.00 in experiment [3].

For the compound `CSCC[C@@H]1NC(=O)[C@H](Cc2ccccc2)NC(=O)CNC(=O)[C@H](CC(C)C)NC(=O)[C@@H](NC(=O)[C@@H](N)CC(=O)O)CSSC[C@@H]2NC(=O)[C@@H]3CSSC[C@@H](C(=O)N[C@@H](CCCCN)C(=O)N[C@@H](Cc4ccc(O)cc4)C(=O)N[C@H](C(=O)N[C@@H](Cc4ccccc4)C(N)=O)C(C)C)NC(=O)[C@H](Cc4c[nH]c5ccccc45)NC(=O)[C@H](CCCCN)NC(=O)[C@H](Cc4cnc[nH]4)NC(=O)[C@H]([C@@H](C)O)NC(=O)[C@H](CCCNC(=N)N)NC(=O)[C@H](CO)NC(=O)[C@H](CSSC[C@H](NC(=O)[C@H](CCCCN)NC(=O)[C@H](CCCNC(=N)N)NC1=O)C(=O)N[C@@H](CCC(=O)O)C(=O)N1CCC[C@H]1C(=O)N[C@@H](CC(=O)O)C(=O)N[C@@H](CC(N)=O)C(=O)N[C@@H](CC(=O)O)C(=O)N[C@@H](CCCCN)C(=O)N3)NC(=O)[C@H](C(C)C)NC(=O)[C@H](CC(C)C)NC(=O)[C@H](CC(N)=O)NC(=O)[C@@H]1CCCN1C(=O)[C@H](CCCNC(=N)N)NC2=O` (H-DCLGFMRKCEPDNDKCCRPNLVCSRTHKWCKYVF-NH2; disulfide 2-17, 9-23, 16-30), the pIC50 was 8.68 in experiment [1], under 5.30 in experiment [2] and under 5.00 in experiment [3].

Turning to `CC[C@H](C)[C@@H]1NC(=O)[C@@H]2CSSC[C@@H]3NC(=O)[C@H](C(C)C)NC(=O)[C@H](CC(C)C)NC(=O)[C@H](CC(N)=O)NC(=O)[C@@H]4CCCN4C(=O)[C@H](CCCNC(=N)N)NC(=O)[C@H](CSSC[C@H](NC(=O)[C@@H](N)CC(=O)O)C(=O)N[C@@H](CC(C)C)C(=O)NCC(=O)N[C@@H](Cc4ccccc4)C(=O)N[C@@H](CCSC)C(=O)N[C@@H](CCCNC(=N)N)C(=O)N[C@@H](CCCCN)C(=O)N2)NC(=O)[C@H](CSSC[C@@H](C(=O)N[C@@H](CCCCN)C(=O)N[C@@H](Cc2ccc(O)cc2)C(=O)N[C@H](C(=O)N[C@@H](Cc2ccccc2)C(N)=O)C(C)C)NC(=O)[C@H](Cc2c[nH]c4ccccc24)NC(=O)[C@H](CC(=O)O)NC(=O)[C@H](Cc2cnc[nH]2)NC(=O)[C@H]([C@@H](C)O)NC(=O)[C@H](CCCNC(=N)N)NC(=O)[C@H](CO)NC3=O)NC(=O)[C@H](CCCCN)NC(=O)[C@H](CC(=O)O)NC(=O)[C@H](CC(N)=O)NC(=O)[C@H](CC(=O)O)NC(=O)[C@@H]2CCCN2C1=O` (H-DCLGFMRKCIPDNDKCCRPNLVCSRTHDWCKYVF-NH2; disulfide 2-17, 9-23, 16-30), the pIC50 is 7.80 in experiment [1] and under 5.00 in experiment [3].

As to `CSCC[C@@H]1NC(=O)[C@H](Cc2ccccc2)NC(=O)CNC(=O)[C@H](CC(C)C)NC(=O)[C@@H](NC(=O)[C@@H](N)CC(=O)O)CSSC[C@@H]2NC(=O)[C@@H]3CSSC[C@@H](C(=O)N[C@@H](CCCCN)C(=O)N[C@@H](Cc4ccc(O)cc4)C(=O)N[C@H](C(=O)N[C@@H](Cc4ccccc4)C(N)=O)C(C)C)NC(=O)[C@H](Cc4c[nH]c5ccccc45)NC(=O)[C@H](CCCCN)NC(=O)[C@H](Cc4cnc[nH]4)NC(=O)[C@H]([C@@H](C)O)NC(=O)[C@H](CCCNC(=N)N)NC(=O)[C@H](CO)NC(=O)[C@H](CSSC[C@H](NC(=O)[C@H](CCCCN)NC(=O)[C@H](CCCNC(=N)N)NC1=O)C(=O)N[C@@H](CC(=O)O)C(=O)N1CCC[C@H]1C(=O)N[C@@H](CC(=O)O)C(=O)N[C@@H](CC(N)=O)C(=O)N[C@@H](CC(=O)O)C(=O)N[C@@H](CCCCN)C(=O)N3)NC(=O)[C@H](C(C)C)NC(=O)[C@H](CC(C)C)NC(=O)[C@H](CC(N)=O)NC(=O)[C@@H]1CCCN1C(=O)[C@H](CCCNC(=N)N)NC2=O` (H-DCLGFMRKCDPDNDKCCRPNLVCSRTHKWCKYVF-NH2; disulfide 2-17, 9-23, 16-30), the pIC50 in experiment [1] was 8.40; in experiment [2], under 5.30; in experiment [3], under 5.00.

As to `CC[C@H](C)[C@@H]1NC(=O)[C@@H]2CSSC[C@@H]3NC(=O)[C@H](C(C)C)NC(=O)[C@H](CC(C)C)NC(=O)[C@H](CC(N)=O)NC(=O)[C@@H]4CCCN4C(=O)[C@H](CCCNC(=N)N)NC(=O)[C@H](CSSC[C@H](NC(=O)[C@@H](N)CC(=O)O)C(=O)N[C@@H](CC(C)C)C(=O)NCC(=O)N[C@@H](Cc4ccccc4)C(=O)N[C@@H](CCSC)C(=O)N[C@@H](CCCNC(=N)N)C(=O)N[C@@H](CCCCN)C(=O)N2)NC(=O)[C@H](CSSC[C@@H](C(=O)N[C@@H](CCCCN)C(=O)N[C@@H](Cc2ccc(O)cc2)C(=O)N[C@H](C(=O)N[C@@H](Cc2ccccc2)C(N)=O)C(C)C)NC(=O)[C@H](Cc2c[nH]c4ccccc24)NC(=O)[C@H](CCCCN)NC(=O)[C@H](Cc2cnc[nH]2)NC(=O)[C@H]([C@@H](C)O)NC(=O)[C@H](CCCNC(=N)N)NC(=O)[C@H](CO)NC3=O)NC(=O)[C@H](CCCCN)NC(=O)[C@H](CC(=O)O)NC(=O)[C@H](CC(N)=O)NC(=O)[C@H](CC(=O)O)NC(=O)[C@H](CCC(=O)O)NC1=O` (H-DCLGFMRKCIEDNDKCCRPNLVCSRTHKWCKYVF-NH2; disulfide 2-17, 9-23, 16-30), the pIC50 was 8.60 in experiment [1], under 5.30 in experiment [2] and under 5.00 in experiment [3].

As for `CC[C@H](C)[C@@H]1NC(=O)[C@@H]2CSSC[C@@H]3NC(=O)[C@H](C(C)C)NC(=O)[C@H](CC(C)C)NC(=O)[C@H](CC(N)=O)NC(=O)[C@H](CCCCN)NC(=O)[C@H](CCCNC(=N)N)NC(=O)[C@H](CSSC[C@H](NC(=O)[C@@H](N)CC(=O)O)C(=O)N[C@@H](CC(C)C)C(=O)NCC(=O)N[C@@H](Cc4ccccc4)C(=O)N[C@@H](CCSC)C(=O)N[C@@H](CCCNC(=N)N)C(=O)N[C@@H](CCCCN)C(=O)N2)NC(=O)[C@H](CSSC[C@@H](C(=O)N[C@@H](CCCCN)C(=O)N[C@@H](Cc2ccc(O)cc2)C(=O)N[C@H](C(=O)N[C@@H](Cc2ccccc2)C(N)=O)C(C)C)NC(=O)[C@H](Cc2c[nH]c4ccccc24)NC(=O)[C@H](CCCCN)NC(=O)[C@H](Cc2cnc[nH]2)NC(=O)[C@H]([C@@H](C)O)NC(=O)[C@H](CCCNC(=N)N)NC(=O)[C@H](CO)NC3=O)NC(=O)[C@H](CCCCN)NC(=O)[C@H](CC(=O)O)NC(=O)[C@H](CC(N)=O)NC(=O)[C@H](CC(=O)O)NC(=O)[C@@H]2CCCN2C1=O` (H-DCLGFMRKCIPDNDKCCRKNLVCSRTHKWCKYVF-NH2; disulfide 2-17, 9-23, 16-30), the figures for the pIC50 in experiment [1], in experiment [2] and in experiment [3] were 8.64, under 5.30 and under 5.00, respectively.

The values above are taken from ChEMBL document CHEMBL3797186, “Single Residue Substitutions That Confer Voltage-Gated Sodium Ion Channel Subtype Selectivity in the NaV1.7 Inhibitory Peptide GpTx-1” (J Med Chem, 2016).
